This note sets out measurements from ChEMBL document CHEMBL3259550, “Polycyclic propargylamine and acetylene derivatives as multifunctional neuroprotective agents” (Eur J Med Chem, 2014).

SMILES strings stand for the structures. Calls of active or inactive are those of the source. No cut-off for these calls is given here.

A short description of assay [1]: Antiapoptotic activity against serum deprivation-induced human SK-N-BE(2) cells assessed as improvement in cell health at 1 mM to 10 uM after 36 hrs incubation by DePsipher agent relative to 1.25% DMSO. The class given is functional. In short, it runs like this: (§1)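 SK-N-BE(2) neuroblastoma cells grown in F12 with 10% FBS, Pen/Strep and fungizone at 37 °C. At 80% confluency they were serum-deprived for 24 h, then seeded at 1 x 10^6 cells per 2 mL serum-deprived medium containing compound in DMSO (1.25% v/v final). Cells were incubated 36 h, stained with DePsipher dye 20 min at 37 °C and run by flow cytometry (50 000 events; FL-1 green, FL-2 red). % viable = (Q1+Q2)/(Qtotal−Q3) x 100. Tests in triplicate.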

Assay [2] can be described thus: Antiapoptotic activity against serum deprivation-induced human SK-N-BE(2) cells assessed as viable cells at 10 uM after 36 hrs incubation by DePsipher agent relative to control. The class given is functional. In a few lines:
as §1

The species entered for assay [3] is Papio papio. In words: Inhibition of MAO-B in baboon liver mitochondrial fraction using MMTP substrate at 300 uM.
A short description of assay [4]: Antiapoptotic activity against serum deprivation-induced human SK-N-BE(2) cells assessed as apoptotic cells at 1 mM to 10 uM after 36 hrs incubation by DePsipher agent relative to 1.25% DMSO. The class given is functional. In short, it runs like this: as §1
Assay [5] can be described thus: Antiapoptotic activity against serum deprivation-induced human SK-N-BE(2) cells assessed as improvement in cell health at 1 mM to 10 uM after 36 hrs incubation by DePsipher agent relative to non-induced cells. The class given is functional. In a few lines:
as §1

What is called inhibition is the share of the control response that was lost under treatment. On to `C#CCN1C2C3C4CC5C6C4C2C6(C)C1(O)C53` (racemic), for which the results for the Activity in assay [1] and in assay [2] were 9% and 67%, respectively. The inhibition in assay [3] was 10.8%.
Take `C#CC12OC3(O)C4C5CC(C6C5C3(C)C61)C42` (racemic): the Activity in assay [1] was 9%; in assay [2] it was 100%; in assay [4], 0.5%. In assay [3], the inhibition entry is “inactive”. The “improvement in cell health” value in assay [5] was “Active”.
Consider `C#CCN(CC#C)C12CC3CC(CC(C3)C1)C2`, for which the results for the Activity in assay [1] and in assay [2] were 9% and 68%, respectively. Moreover, the inhibition in assay [3] was 14%.
Turning to `OC1(C#Cc2ccccc2)C2C3CC4C5C3CC2C5C41` (racemic), the Activity in assay [1] came out at 9%; in assay [2] it was 98%; in assay [4], 2.8%. Also, in assay [3], the inhibition was found to be 73.3%. Further, in assay [5], the “improvement in cell health” value is “Active”.
Consider `C#CCN1C2C3C4CC5C6C4C2C6C1(O)C53` (racemic), for which the Activity in assay [1] was 9%; in assay [2] it was 93%. In assay [3], this compound had an inhibition of 5.83%. The “improvement in cell health” value in assay [5] is “Active”.
With `C#CCNC12OC3C4C5CC(C6C5C3C61)C42` (racemic), the Activity was 9% in assay [1] and 88% in assay [2]. The inhibition result in assay [3] is “inactive”.
`C#CCN(C)[C@H](C)Cc1ccccc1`: the Activity in assay [2] stood at 77%. The inhibition in assay [3] was 93.3%.
As to `c1ccc(CNC23OC4C5C6CC(C7C6C4C72)C53)cc1` (stereo not drawn), the Activity in assay [1] came to 9%; in assay [2], 67%. Moreover, the inhibition in assay [3] came out at 14.6%.
For `C#CCN`, in assay [2], the Activity stood at 79%. For the same compound, the inhibition in assay [3] was 19.9%.
With `C#CCNC12OC3C4C5CC(C6C5C3(C)C61)C42` (racemic), the figures for the Activity in assay [1] and in assay [2] were 9% and 97%, respectively. Besides, the inhibition in assay [3] came to 11.7%. For the same compound, the “improvement in cell health” value in assay [5] is “Active”.
Turning to `C#CCN(Cc1ccccc1)C12CC3CC(CC(C3)C1)C2`, the Activity in assay [1] is 9%; in assay [2], 70%. For the same compound, in assay [3], the inhibition was determined as 20.1%.
Take `COCCOC(=O)C1=C(C)NC(C)=C(C(=O)OC(C)C)C1c1cccc([N+](=O)[O-])c1` (stereo not drawn): the outcome in assay [2] was inactive.
